According to ChEMBL document CHEMBL3352255, “Tailor-made fluorescent trilobolide to study its biological relevance” (J Med Chem, 2014):
Activity calls are given as the source filed them. No cut-off for these calls is given here.

How the values were obtained:
Rattus norvegicus [1] = organism: Rattus norvegicus; assay: Induction of LPS-induced NO production in rat peritoneal cells after 24 hrs using DAR-2 probe by fluorescence assay; format: functional, cell-based
HT-29 [2] = assay: Cytotoxicity against human HT-29 cells after 72 hrs by WST-1 assay; format: functional, cell-based; conditions: HT-29, 72 h
Outline: (§1)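 Dark cytotoxicity (no light exposure) by WST-1 tetrazolium-to-formazan conversion reflecting metabolic activity; compounds tested at concentrations up to 50 μM for 24, 48 or 72 h; IC50 taken as concentration giving 50% inhibition of cell viability.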

U2OS [3] = assay: Cellular uptake in human U2OS cells at 5 uM after 24 hrs by fluorescence microscopy; format: ADME, cell-based
Outline: (§2)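 Live-cell fluorescence microscopy of Bodipy-labelled conjugates (green emission), 5 μM, uptake followed at 10, 20, 40 min and 1, 3, 5, 24 h. Cells stained with Bodipy dye alone served as control for dye-driven localization.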

C2C12 [4] = assay: Cytotoxicity against mouse C2C12 cells after 72 hrs by WST-1 assay; format: functional, cell-based; conditions: C2C12, 72 h; outline: as §1
LNCaP [5] = assay: Cellular uptake in human LNCAP cells at 5 uM after 24 hrs by fluorescence microscopy; format: ADME, cell-based; outline: as §2
[6] = Cytotoxicity against human PC3 cells after 24 hrs by WST-1 assay; format: functional, cell-based; conditions: PC-3, 24 h; outline: as §1
MCF7 [7] = assay: Cytotoxicity against human MCF7 cells after 48 hrs by WST-1 assay; format: functional, cell-based; conditions: MCF7, 48 h; outline: as §1
U2OS [8] = assay: Cytotoxicity against human U2OS cells after 24 hrs by WST-1 assay; format: functional, cell-based; outline: as §1
LNCaP [9] = assay: Cytotoxicity against human LNCAP cells after 24 hrs by WST-1 assay; format: functional, cell-based; outline: as §1
MCF7 [10] = assay: Cellular uptake in human MCF7 cells at 5 uM after 24 hrs by fluorescence microscopy; format: ADME, cell-based; conditions: mcf7, 24 h
C2C12 [11] = assay: Cytotoxicity against mouse C2C12 cells after 48 hrs by WST-1 assay; format: functional, cell-based; conditions: C2C12, 48 h; outline: as §1
C2C12 [12] = assay: Cellular uptake in mouse C2C12 cells at 5 uM after 24 hrs by fluorescence microscopy; format: ADME, cell-based; conditions: c2c12, 24 h; outline: as §2
[13] = Cytotoxicity against human MIAPaCa2 cells after 72 hrs by WST-1 assay; format: functional, cell-based; conditions: MIA PaCa-2, 72 h; outline: as §1
[14] = Cytotoxicity against human PC3 cells after 72 hrs by WST-1 assay; format: functional, cell-based; conditions: PC-3, 72 h; outline: as §1
MCF7 [15] = assay: Cytotoxicity against human MCF7 cells after 24 hrs by WST-1 assay; format: functional, cell-based; conditions: MCF7, 24 h; outline: as §1
[16] = Cytotoxicity against human MIAPaCa2 cells after 24 hrs by WST-1 assay; format: functional, cell-based; conditions: MIA PaCa-2, 24 h; outline: as §1
MCF7 [17] = assay: Cytotoxicity against human MCF7 cells after 72 hrs by WST-1 assay; format: functional, cell-based; conditions: MCF7, 72 h; outline: as §1
[18] = Cytotoxicity against human PC3 cells after 48 hrs by WST-1 assay; format: functional, cell-based; conditions: PC-3, 48 h; outline: as §1
HT-29 [19] = assay: Cytotoxicity against human HT-29 cells after 48 hrs by WST-1 assay; format: functional, cell-based; conditions: HT-29, 48 h; outline: as §1
[20] = Cytotoxicity against rat peritoneal cells assessed as reduction in cell viability at 40 uM after 24 hrs by WST-1 assay
LNCaP [21] = assay: Cytotoxicity against human LNCAP cells after 48 hrs by WST-1 assay; format: functional, cell-based; outline: as §1
[22] = Cytotoxicity against human MIAPaCa2 cells after 48 hrs by WST-1 assay; format: functional, cell-based; conditions: MIA PaCa-2, 48 h; outline: as §1
C2C12 [23] = assay: Cytotoxicity against mouse C2C12 cells after 24 hrs by WST-1 assay; format: functional, cell-based; conditions: C2C12, 24 h; outline: as §1
HeLa = assay: Cellular uptake in human HeLa cells at 5 uM after 24 hrs by fluorescence microscopy; format: ADME, cell-based; outline: as §2
U2OS [24] = assay: Cytotoxicity against human U2OS cells after 48 hrs by WST-1 assay; format: functional, cell-based; outline: as §1
U2OS [25] = assay: Cytotoxicity against human U2OS cells after 72 hrs by WST-1 assay; format: functional, cell-based; outline: as §1
[26] = Cytotoxicity against rat peritoneal cells assessed as reduction in cell viability at 40 uM after 24 hrs by WST-1 assay; format: cell-based
HT-29 [27] = assay: Cytotoxicity against human HT-29 cells after 24 hrs by WST-1 assay; format: functional, cell-based; conditions: HT-29, 24 h; outline: as §1
[28] = Cellular uptake in HEK293T cells at 5 uM after 24 hrs by fluorescence microscopy; format: ADME, cell-based; conditions: human, hek-293t; outline: as §2
[29] = Cellular uptake in human MIAPaCa2 cells at 5 uM after 24 hrs by fluorescence microscopy; format: ADME, cell-based; conditions: mia paca-2, 24 h; outline: as §2
[30] = Cellular uptake in human PC3 cells at 5 uM after 24 hrs by fluorescence microscopy; format: ADME, cell-based; conditions: pc-3, 24 h; outline: as §2
A549 = assay: Cellular uptake in human A549 cells at 5 uM after 24 hrs by fluorescence microscopy; format: ADME, cell-based; conditions: a549, 24 h; outline: as §2
LNCaP [31] = assay: Cytotoxicity against human LNCAP cells after 72 hrs by WST-1 assay; format: functional, cell-based; outline: as §1
Rattus norvegicus [32] = organism: Rattus norvegicus; assay: Induction of TNFalpha production in rat peritoneal cells at 0.01 to 40 uM after 24 hrs by ELISA; format: functional, cell-based

Compound | Activity (Rattus norvegicus [1]) | IC50 (HT-29 [2]) [µM] | IC50 (C2C12 [4]) [µM] | IC50 [6] [µM] | IC50 (MCF7 [7]) [µM] | IC50 (U2OS [8]) [µM] | IC50 (LNCaP [9]) [µM] | IC50 (C2C12 [11]) [µM] | IC50 [13] [µM] | IC50 [14] [µM] | IC50 (MCF7 [15]) [µM] | IC50 [16] [µM] | IC50 (MCF7 [17]) [µM] | IC50 [18] [µM] | IC50 (HT-29 [19]) [µM] | IC50 (LNCaP [21]) [µM] | IC50 [22] [µM] | IC50 (C2C12 [23]) [µM] | IC50 (U2OS [24]) [µM] | IC50 (U2OS [25]) [µM] | also measured
C/C=C(/C)C(=O)O[C@@H]1C[C@H]2C(=C1C)[C@@H]1OC(=O)[C@@](C)(O)[C@@]1(O)[C@@H](OC(=O)CCOCCOCCOCCOCCn1cc(COCCOCCOCCOCCNC(=O)CCOCCOCCOCCOCCn3cc(COc4ccc(C5=C6C=CC=[N+]6[B-](F)(F)n6cccc65)cc4)nn3)nn1)C[C@]2(C)OC(C)=O | Dose-dependent effect | > 50 | > 50 | > 50 | > 50 | > 50 | > 50 | > 50 | > 50 | > 50 | > 50 | > 50 | > 50 | > 50 | > 50 | > 50 | > 50 | > 50 | > 50 | > 50 | Drug uptake (U2OS [3]): Not Active; Drug uptake (LNCaP [5]): Not Active; Drug uptake (MCF7 [10]): Not Active; Drug uptake (C2C12 [12]): Not Active; Activity [20]: Non-toxic; Drug uptake (HeLa): Not Active; Activity [26]: Non-toxic; IC50 (HT-29 [27]): > 50 µM; Drug uptake [28]: Not Active; Drug uptake [29]: Not Active; Drug uptake [30]: Not Active; Drug uptake (A549): Not Active; IC50 (LNCaP [31]): > 50 µM
C/C=C(/C)C(=O)O[C@@H]1C[C@H]2C(=C1C)[C@@H]1OC(=O)[C@@](C)(O)[C@@]1(O)[C@@H](OC(=O)Cn1cc(COc3ccc(C4=C5C=CC=[N+]5[B-](F)(F)n5cccc54)cc3)nn1)C[C@]2(C)OC(C)=O | Dose-dependent effect | > 50 | > 50 | 2.2 | > 50 | > 50 | > 50 | > 50 | > 50 | 3.2 | > 50 | > 50 | > 50 | 2.9 | > 50 | 3.5 | > 50 | > 50 | > 50 | > 50 | Drug uptake (U2OS [3]): Not Active; Drug uptake (LNCaP [5]): Not Active; Drug uptake (MCF7 [10]): Not Active; Drug uptake (C2C12 [12]): Not Active; Activity [20]: Non-toxic; Drug uptake (HeLa): Not Active; Activity [26]: Non-toxic; IC50 (HT-29 [27]): > 50 µM; Drug uptake [28]: Not Active; Drug uptake [29]: Not Active; Drug uptake [30]: Not Active; Drug uptake (A549): Not Active; IC50 (LNCaP [31]): > 50 µM
C/C=C(/C)C(=O)O[C@@H]1C[C@H]2C(=C1C)[C@@H]1OC(=O)[C@@](C)(O)[C@@]1(O)[C@@H](OC(=O)CCOCCOCCOCCOCCOCCOCCOCCOCCOCCOCCn1cc(COc3ccc(C4=C5C=CC=[N+]5[B-](F)(F)n5cccc54)cc3)nn1)C[C@]2(C)OC(C)=O | Dose-dependent effect | > 50 | > 50 | > 50 | 48 | > 50 | > 50 | > 50 | 41.1 | > 50 | > 50 | > 50 | 47.3 | > 50 | > 50 | > 50 | 50 | > 50 | > 50 | > 50 | Drug uptake (U2OS [3]): Not Active; Drug uptake (LNCaP [5]): Not Active; Drug uptake (MCF7 [10]): Not Active; Drug uptake (C2C12 [12]): Not Active; Activity [20]: Non-toxic; Drug uptake (HeLa): Not Active; Activity [26]: Non-toxic; IC50 (HT-29 [27]): > 50 µM; Drug uptake [28]: Not Active; Drug uptake [29]: Not Active; Drug uptake [30]: Not Active; Drug uptake (A549): Not Active; IC50 (LNCaP [31]): > 50 µM
F[B-]1(F)n2cccc2C=C2C=CC=[N+]21 | inactive | > 50 | > 50 | 1.5 | > 50 | > 50 | > 50 | > 50 | > 50 | 5.6 | > 50 | > 50 | > 50 | 3.1 | > 50 | > 50 | > 50 | > 50 | > 50 | > 50 | Activity (Rattus norvegicus [32]): inactive; IC50 (HT-29 [27]): > 50 µM; IC50 (LNCaP [31]): > 50 µM
